Reference: ChEMBL document CHEMBL3352594 (J Med Chem, 2014)
Activity calls are given as the source filed them. The calls are words filed in the database; no cut-off is given here.

Columns and labels:
Macrophage [1] = experiment: Inhibition of LPS-induced NO production in C57BL/6 mouse macrophages preincubated with compound for 1 hr before LPS challenge measured after 24 hrs by Griess method; assay type: functional, cell-based; details: C57BL/6, Macrophage
In short: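 Peritoneal macrophages harvested from male C57BL/6J mice 3 days after ip thioglycollate; 1 × 10^5 cells/well in RPMI-1640 + 5% newborn calf serum, nonadherent cells removed after 2 h. Compounds added 1 h before LPS 1 μg/mL; 24 h later supernatant nitrite read by Griess reagent at 570 nm against a nitrite standard curve. IC50 from ≥2 experiments in triplicate; selectivity index = cytotoxicity IC50 / NO-inhibition IC50.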

[2] = Cytotoxicity against C57BL/6 mouse macrophages after 24 hrs by MTT assay; assay type: cell-based; details: C57BL/6, Macrophage
In short: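 Thioglycollate-elicited peritoneal macrophages from male C57BL/6 mice, 1 × 10^5 cells/well, adhered 2 h, then exposed to compounds 24 h. Washed, MTT (5 mg/mL in PBS) added 4 h at 37 °C, formazan dissolved in DMSO, absorbance 570 nm.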

Macrophage [3] = experiment: Selectivity index, ratio of IC50 for C57BL/6 mouse macrophages to IC50 for LPS-induced NO production in C57BL/6 mouse macrophages
Macrophage [4] = experiment: Inhibition of intrinsic NO production in C57BL/6 mouse macrophages at 10 uM measured after 24 hrs by Griess method; assay type: functional, cell-based
In short: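 Unstimulated peritoneal macrophages (no LPS) cultured 2 h, then exposed to compound at 10 μM for 24 h. Supernatant nitrite measured by Griess assay at 570 nm against a standard curve; untreated, vehicle and LPS (1 μg/mL) wells as controls. Three independent experiments, mean ± SEM.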

Mus musculus [5] = experiment: Antiinflammatory activity in Kunming mouse assessed as inhibition of croton oil-induced ear edema at 5 umol/kg, po administered before challenge relative to vehicle-treated control; assay type: functional
In short: (§1)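 Male Kunming mice; croton oil applied topically to left ear at 0.4 mg/ear. Test agent or equal-volume vehicle given 1 h before (po 5, 10, 20 μmol/kg; sc 77, 154, 308 μmol/kg). Euthanized under pentobarbital 4 h after croton oil; 8 mm ear punches weighed, left minus right weight = edema; inhibition vs vehicle group. n = 10 (po) or 8–9 (sc); mean ± SEM.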

Mus musculus [6] = experiment: Antiinflammatory activity in Kunming mouse assessed as inhibition of croton oil-induced ear edema at 10 umol/kg, po administered before challenge relative to vehicle-treated control; assay type: functional; in short: as §1
Mus musculus [7] = experiment: Antiinflammatory activity in Kunming mouse assessed as inhibition of croton oil-induced ear edema at 20 umol/kg, po administered before challenge relative to vehicle-treated control; assay type: functional; in short: as §1
Mus musculus [8] = experiment: Antiinflammatory activity in specific pathogen-free COPD-like lung inflammation BALB/c mouse model assessed as inhibition of neutrophils at 2 umol/kg/day, po for 35 days measured 24 hrs post last dose relative to vehicle-treated control; assay type: functional
In short: (§2)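 Male SPF BALB/c mice (18−20 g) given cigarette smoke 5 min twice daily (days 2−13, 15−35) plus LPS 20 μg in 30 μL saline on days 1 and 14. Oral dosing 1 h before first exposure, daily for 35 days. BAL (3 × 0.8 mL ice-cold saline) collected about 24 h after final dose. Centrifuged pellet resuspended in 200 μL PBS and counted by hemocytometer for differential cells.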

Mus musculus [9] = experiment: Antiinflammatory activity in specific pathogen-free COPD-like lung inflammation BALB/c mouse model assessed as inhibition of white blood cells at 2 umol/kg/day, po for 35 days measured 24 hrs post last dose relative to vehicle-treated control; assay type: functional, organism-based; in short: as §2
Mus musculus [10] = experiment: Antiinflammatory activity in specific pathogen-free COPD-like lung inflammation BALB/c mouse model assessed as inhibition of eosinophils at 2 umol/kg/day, po for 35 days measured 24 hrs post last dose relative to vehicle-treated control; assay type: functional, organism-based; in short: as §2
Mus musculus [11] = experiment: Antiinflammatory activity in specific pathogen-free COPD-like lung inflammation BALB/c mouse model assessed as inhibition of TNFalpha level at 2 umol/kg/day, po for 35 days measured 24 hrs post last dose relative to vehicle-treated control; assay type: functional, organism-based
In short: (§3)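 Male SPF BALB/c mice (18−20 g) exposed to cigarette smoke 5 min twice daily on days 2−13 and 15−35, with 20 μg LPS in 30 μL saline on days 1 and 14. Dosed orally 1 h before first exposure, daily for 35 days. Lungs lavaged 3× with 0.8 mL ice-cold saline about 24 h after last dose. Supernatant cytokines measured by ELISA. n = 8−11, mean ± SEM, Student's t test.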

Mus musculus [12] = experiment: Antiinflammatory activity in specific pathogen-free COPD-like lung inflammation BALB/c mouse model assessed as inhibition of IL-1beta level at 2 umol/kg/day, po for 35 days measured 24 hrs post last dose relative to vehicle-treated control; assay type: functional, organism-based; in short: as §3
Mus musculus [13] = experiment: Antiinflammatory activity in specific pathogen-free COPD-like lung inflammation BALB/c mouse model assessed as inhibition of IL-6 level at 2 umol/kg/day, po for 35 days measured 24 hrs post last dose relative to vehicle-treated control; assay type: functional, organism-based; in short: as §3
[14] = Toxicity in Kunming mouse administered orally as single dose measured over 14 days; assay type: organism-based; details: in vivo, po
In short: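 SPF Kunming mice, half male and half female, fasted 16 h with water allowed, then weighed and randomized at 10/group. Single gavage dose (0.1 mL/10 g) at various doses, with solvent-only controls. Survival monitored for 14 days.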

Macrophage [15] = experiment: Inhibition of LPS-induced iNOS expression in C57BL/6 mouse macrophages preincubated at 1 uM for 1 hr before LPS challenge measured after 24 hrs by immunoblotting; assay type: functional, cell-based
In short: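 Male C57BL/6 peritoneal macrophages pretreated 1 h with compound at 1 μM, then LPS 1 μg/mL for 24 h. Lysates resolved on 10% SDS-PAGE and transferred to PVDF; blots probed with rabbit anti-iNOS and anti-β-actin (1:1000, overnight 4 °C), visualized by ECL. iNOS/β-actin ratio from densitometry; three independent experiments, mean ± SEM.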

Mus musculus [16] = experiment: Antiinflammatory activity in specific pathogen-free COPD-like lung inflammation BALB/c mouse model assessed as inhibition of IL-8 level at 2 umol/kg/day, po for 35 days measured 24 hrs post last dose relative to vehicle-treated control; assay type: functional
In short: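 SPF male BALB/c mice (18−20 g) exposed to cigarette smoke 5 min twice daily (days 2–13, 15–35) plus 20 μg LPS in 30 μL saline (days 1, 14). Oral drug 2 μmol/kg daily for 35 days, 1 h before exposure. Killed ~24 h after last dose; lungs lavaged 3× with 0.8 mL ice-cold saline; IL-8 in BAL supernatant by ELISA; n = 8−11, mean ± SEM.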

Mus musculus [17] = experiment: Antiinflammatory activity in Kunming mouse assessed as inhibition of croton oil-induced ear edema at 77 umol/kg, sc administered before challenge relative to vehicle-treated control; assay type: functional; in short: as §1
Mus musculus [18] = experiment: Antiinflammatory activity in Kunming mouse assessed as inhibition of croton oil-induced ear edema at 154 umol/kg, sc administered before challenge relative to vehicle-treated control; assay type: functional; in short: as §1
Mus musculus [19] = experiment: Antiinflammatory activity in Kunming mouse assessed as inhibition of croton oil-induced ear edema at 308 umol/kg, sc administered before challenge relative to vehicle-treated control; assay type: functional; in short: as §1

Structure (SMILES)	IC50 (Macrophage [1])	IC50 [2]	Ratio IC50 (Macrophage [3])	inhibition (Macrophage [4])	inhibition (Macrophage [15])	other results
CC(C)=CC(=O)O[C@H]1C(=O)O[C@@H]2C[C@H]3C(C)=C(O)C(=O)C[C@]3(C)[C@H]3[C@@H](O)[C@H](O)[C@]4(C(=O)OCc5ccc(OCc6c(-c7ccccc7)no[n+]6[O-])cc5)OC[C@]32[C@@H]14	2200 nM	3900 nM	1.8			
COC(=O)[C@]12OC[C@]34[C@H]([C@@H](O)[C@@H]1O)[C@@]1(C)CC(=O)C(O)=C(C)[C@@H]1C[C@H]3OC(=O)[C@H](OC(=O)CCC(=O)OCCCCOc1no[n+]([O-])c1S(=O)(=O)c1ccccc1)[C@@H]24	210 nM	1200 nM	5.7			
COC(=O)[C@]12OC[C@]34[C@H]([C@@H](O)[C@@H]1O)[C@@]1(C)CC(=O)C(OC(=O)CCC(=O)OCCCCOc5no[n+]([O-])c5S(=O)(=O)c5ccccc5)=C(C)[C@@H]1C[C@H]3OC(=O)[C@H](OC(=O)C=C(C)C)[C@@H]24	89 nM	790 nM	8.9	inactive		inhibition in vivo at 5 µmol/kg (Mus musculus [5]): 29.4%; inhibition in vivo at 10 µmol/kg (Mus musculus [6]): 39.9%; inhibition in vivo at 20 µmol/kg (Mus musculus [7]): 53.9%; inhibition in vivo at 2 µmol/kg (Mus musculus [8]): 85%; inhibition (Mus musculus [9]): Active; inhibition (Mus musculus [10]): Active; inhibition (Mus musculus [11]): Active; inhibition (Mus musculus [12]): Active; inhibition (Mus musculus [13]): Active; LD50 at 336 h [14]: 41.1 µmol/kg
CC(C)=CC(=O)O[C@H]1C(=O)O[C@@H]2C[C@H]3C(C)=C(O)C(=O)C[C@]3(C)[C@H]3[C@@H](O)[C@H](O)[C@]4(C(=O)O)OC[C@]32[C@@H]14	> 10000 nM	> 10000 nM		Active	Active	
CC(C)=CC(=O)O[C@H]1C(=O)O[C@@H]2C[C@H]3C(C)=C(O)C(=O)C[C@]3(C)[C@H]3[C@@H](O)[C@H](OC(=O)CCC(=O)OCCCCOc4no[n+]([O-])c4S(=O)(=O)c4ccccc4)[C@]4(C(=O)O)OC[C@]32[C@@H]14	11000 nM	> 10000 nM		inactive	Active	
COC(=O)[C@]12OC[C@]34[C@H]([C@@H](O)[C@@H]1O)[C@@]1(C)CC(=O)C(O)=C(C)[C@@H]1C[C@H]3OC(=O)[C@H](OC(=O)C=C(C)C)[C@@H]24 [BRUSATOL]	50 nM	140 nM				inhibition in vivo at 5 µmol/kg (Mus musculus [5]): 24.3%; inhibition in vivo at 10 µmol/kg (Mus musculus [6]): 27.1%; inhibition in vivo at 20 µmol/kg (Mus musculus [7]): 46.8%; inhibition in vivo at 2 µmol/kg (Mus musculus [16]): 46%
COC(=O)[C@]12OC[C@]34[C@H]([C@@H](O)[C@@H]1O)[C@@]1(C)CC(=O)C(OCc5ccc(OCc6c(-c7ccccc7)no[n+]6[O-])cc5)=C(C)[C@@H]1C[C@H]3OC(=O)[C@H](OC(=O)C=C(C)C)[C@@H]24	2100 nM	> 10000 nM	>4.7			
COC(=O)[C@]12OC[C@]34[C@H]([C@@H](O)[C@@H]1O)[C@@]1(C)CC(=O)C(OC(=O)CCC(=O)OCc5ccc(OCc6c(-c7ccccc7)no[n+]6[O-])cc5)=C(C)[C@@H]1C[C@H]3OC(=O)[C@H](OC(=O)C=C(C)C)[C@@H]24	47 nM	150 nM	3.2	Active		
CC(C)=CC(=O)O[C@H]1C(=O)O[C@@H]2C[C@H]3C(C)=C(OC(=O)CCC(=O)OCCCCOc4no[n+]([O-])c4S(=O)(=O)c4ccccc4)C(=O)C[C@]3(C)[C@H]3[C@@H](O)[C@H](O)[C@]4(C(=O)O)OC[C@]32[C@@H]14	1300 nM	> 10000 nM	>7.6	inactive	Active	
COC(=O)[C@]12OC[C@]34[C@H]([C@@H](O)[C@@H]1O)[C@@]1(C)CC(=O)C(O)=C(C)[C@@H]1C[C@H]3OC(=O)[C@H](OC(=O)CCC(=O)OCc1ccc(OCc3c(-c5ccccc5)no[n+]3[O-])cc1)[C@@H]24	380 nM	820 nM	2.2			
CC(C)=CC(=O)O[C@H]1C(=O)O[C@@H]2C[C@H]3C(C)=C(O)C(=O)C[C@]3(C)[C@H]3[C@@H](O)[C@H](O)[C@]4(C(=O)OCCCCOc5no[n+]([O-])c5S(=O)(=O)c5ccccc5)OC[C@]32[C@@H]14	1100 nM	3000 nM	2.7			
CC(C)=CC(=O)O[C@H]1C(=O)O[C@@H]2C[C@H]3C(C)=C(OC(=O)CCC(=O)OCCCCOc4no[n+]([O-])c4S(=O)(=O)c4ccccc4)C(=O)C[C@]3(C)[C@H]3[C@@H](O)[C@H](OC(=O)CCC(=O)OCCCCOc4no[n+]([O-])c4S(=O)(=O)c4ccccc4)[C@]4(C(=O)O)OC[C@]32[C@@H]14	67 nM	> 10000 nM	>149	inactive	Active	inhibition in vivo at 5 µmol/kg (Mus musculus [5]): 0.9%; inhibition in vivo at 10 µmol/kg (Mus musculus [6]): 6.4%; inhibition in vivo at 20 µmol/kg (Mus musculus [7]): 7.8%; inhibition in vivo at 77 µmol/kg (Mus musculus [17]): 31.4%; inhibition in vivo at 154 µmol/kg (Mus musculus [18]): 61%; inhibition in vivo at 308 µmol/kg (Mus musculus [19]): 76.5%; inhibition in vivo at 2 µmol/kg (Mus musculus [16]): 48%; inhibition (Mus musculus [9]): Active; inhibition (Mus musculus [10]): Active; inhibition (Mus musculus [11]): Active; inhibition (Mus musculus [12]): Active; inhibition (Mus musculus [13]): Active; LD50 at 336 h [14]: > 3850 µmol/kg
COC(=O)[C@]12OC[C@]34[C@H]([C@@H](O)[C@@H]1O)[C@@]1(C)CC(=O)C(OC(=O)c5ccccc5C(=O)OCCCCOc5no[n+]([O-])c5S(=O)(=O)c5ccccc5)=C(C)[C@@H]1C[C@H]3OC(=O)[C@H](OC(=O)C=C(C)C)[C@@H]24	690 nM	1300 nM	1.9			
